Screens: PubChem, several laboratories
ABCG2 block = human ABCG2 inhibition, ABCB1 as counter-screen; AID 1325; IgMXP3 cells, JC-1 efflux, flow cytometry; Q9UNQ0; inhibition, % at 6.6 µM; 190,000 tested, 0.1% active;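 active = inhibition above 80%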;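 also: 0% = DMSO and 100% = nicardipine control wells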
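material = IgMXP3 (ABCG2) plus far-red-tagged CCRF-Adr (ABCB1) cells | amount = 3 million cells/mL, equal mix of both lines | also added = JC-1 transporter substrate | dosing = one concentration, 6.6 µM final | schedule = 10 min at 25 °C | measured by = flow cytometric JC-1 green MFI at 530 nm | read-out basis = percent efflux inhibition, scaled nicardipine 100% to DMSO 0%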
PKD1 kinase inh = inhibitors of human PKD1 kinase; Q15139; PKD1 kinase fluorescence polarization assay; inhibition, % (concentration not given with the values); 200,000 tested, 0.056% active
Avidin fluor = compound fluoresces at 488/530 nm on avidin beads | fluorescence (KMESF) at 10 µM | compound fluorescence 488/530 nm, flow cytometry; hits give high values | 220,000 tested, 0.38% active | AID 1775; in the data active = fluorescence above about 47
GSH bead fluor = GSH bead compound fluorescence profile | GSH beads flow cytometry, compound fluorescence 488/530 nm; hits give high values | 190,000 tested, 0.25% active | fluorescence (KMESF) at 10 µM | AID 1776; in the data active = fluorescence above about 89;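 also: glutathione beads carrying GST-tagged Bcl family fusion proteins plus one bare bead set; values are compound well signal with DMSO vehicle wells as background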
L major viab = Leishmania major promastigote growth inhibition; AID 1063; Leishmania major promastigotes, resazurin fluorescence viability; inhibition, % at 10 µM; 200,000 tested, 9% active;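 also: promastigotes grown with compound for 44 hours at 28 °C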
ABCB1 inh = human ABCB1 inhibition, ABCG2 as counter-screen; P08183; CCRF-Adr cells, JC-1 efflux, flow cytometry; inhibition, % at 6.6 µM; 190,000 tested, 0.067% active; AID 1326; in the data active = inhibition above about 40%;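 also: 0% = vehicle and 100% = reference inhibitor; higher value means more JC-1 retained so stronger ABCB1 efflux block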
An asterisk follows results filed as active; · = no result given. This excerpt belongs to a sample that is enriched for hits. Rule as the data show it, unless noted: active = inhibition above about 50%; inactive = the rest.

SMILES	ABCG2 block	PKD1 kinase inh	Avidin fluor	GSH bead fluor	L major viab	ABCB1 inh
CCOC(=O)Cn1c2c(c(=N)c3c1CCC3)CCCC2	0	-1	2	6	18	0
Cc1oc(/C=N/NC(=O)CN(c2ccccc2Cl)S(C)(=O)=O)cc1Br	3	-11	16	12	48	0
Cc1ccc(C(=O)NC2CC3CCC(C2)N3Cc2ccco2)cc1 (centres undefined)	-1	-11	14	18	57*	0
O=C(Nc1cccc(F)c1)N1CCCC(CNS(=O)(=O)Cc2ccccc2)C1 (centres undefined)	5	-3	10	24	92*	1
O=C(CN1CCCc2ccccc21)N/N=C/c1c(O)ccc2ccccc12	4	7	8	18	99*	0
Cc1cc(N/N=C/c2ccc(F)cc2)nc(-n2nc(C)cc2C)n1	·	·	9	·	·	·
O=C1C(c2ccc(F)cc2)N(Cc2ccc3c(c2)OCO3)C(=O)CN1C1CCCCC1 (centres undefined)	0	-1	26	8	28	1
Cc1cc(C)c2sc(N)nc2c1	3	-8	11	10	1	0
Cc1ccc(C)c(-c2[nH]ncc2CN2CCCC(CO)(Cc3ccccc3C)C2)c1 (centres undefined)	1	0	3	12	73*	1
Cc1ccc(OCCn2c(NC(=O)c3ccco3)nc3ccccc32)cc1	-4	1	2	39	27	-2
COc1ccc(CC(=O)Nc2nc3ccc(F)cc3s2)cc1S(=O)(=O)N1CCOCC1	5	-9	7	15	90*	1
COc1ccccc1C(=O)NCc1n[nH]c(=S)n1Cc1ccccc1	2	-4	11	21	-8	0
Oc1ccc(Cl)cc1-c1cc(-c2ccco2)[nH]n1	1	0	37	14	90*	0
Cn1c(-c2ccc3c(c2)OCO3)cnc1N	2	-3	7	30	7	0
COc1ccc(NC(=O)OCCn2c([N+](=O)[O-])cnc2C)cc1	11	0	14	16	54*	1
Cc1ccc(N2C(=O)CC(NNC(=O)Cc3ccc(F)cc3)C2=O)cc1Cl (centres undefined)	·	·	12	·	·	·
CCN(CC)CCNc1ncnc2c1[nH]c1ccc(OC)cc12	3	0	14	13	25	1
Cn1cccc1Cc1nnc(SCC(=O)N2CCN(c3ccccc3)CC2)n1-c1ccc(F)cc1	0	-1	9	10	0	0
Clc1ccc(OCCOCCOc2cccc3cccnc23)c(Br)c1	17	5	12	11	-5	1
CC1CC1C(=O)Nc1nc(-c2ccccc2)cs1 (centres undefined)	3	-4	9	6	8	0
Cc1ccccc1C(=O)N[C@H](C(=O)Nc1ccc(Cl)c(Cl)c1)C(C)C	0	7	7	20	9	0
COc1ccc(-c2nn(C)c(=O)c3ccccc23)cc1NC(=O)Cn1nc(C)c2ccccc2c1=O	4	0	4	18	100*	3
Cc1cc(NC(=O)CSc2nc(-c3ccccc3)nc3c2c(=O)n(C)c(=O)n3C)no1	1	3	6	17	-8	1
c1ccc(COc2ccc(OCCCNC3CCCC3)cc2)cc1	1	-6	9	12	100*	1
C/C(=N/O)c1ccccn1	-2	8	10	14	-6	0
SMILES	ABCG2 block	PKD1 kinase inh	Avidin fluor	GSH bead fluor	L major viab	ABCB1 inh
c1ccc(C2CCC(N3CCNCC3)CC2)cc1 (centres undefined)	0	-4	6	10	91*	0
COCC(=O)Nc1nc2ccc(S(C)(=O)=O)cc2s1	3	-5	11	32	3	0
Cc1cc(OCC(=O)O/N=C(\N)c2ccccc2)ccc1Br	1	-5	3	9	-3	0
Cc1[nH]c2ccccc2c1/C=N/NC(=O)C1CC1(c1ccccc1)c1ccccc1 (centres undefined)	1	-5	31	9	99*	0
CCC1CCCCN1C(=O)CSc1nc2ccsc2c(=O)n1Cc1ccccc1 (centres undefined)	7	-2	9	3	58*	2
COCCN1CC(=O)N(c2cccc(C)c2C)C(c2ccc(Cl)cc2)C1=O (centres undefined)	1	-11	11	30	0	2
COc1ccc(C(=O)N/N=C/c2cccc3cccnc23)cc1	1	3	9	8	97*	0
O=C(NCCCN1CCOCC1)c1c(F)cccc1F	4	0	8	19	-4	1
CCCCc1c(C)nc2ccc(Br)cc2c1SC(N)N	0	2	11	27	-2	0
Clc1ccc(OCCCCN2CCc3ccccc3C2)cc1	2	-7	8	14	85*	0
COC(=O)c1sccc1NC(=S)N1CCN(c2cc(C)ccc2C)CC1	-3	-6	3	12	82*	0
O=C(Nc1ccc(-c2csc(Nc3ccccc3)n2)cc1)c1cc([N+](=O)[O-])cc(C(F)(F)F)c1	·	·	9	·	·	·
O=C(NCc1ccco1)/C(=C/c1ccc(C(F)(F)F)cc1)c1nc2ccccc2[nH]1	-1	-10	13	5	84*	0
O=C(N/N=C\c1cc(Br)cs1)C1COc2ccccc2O1 (centres undefined)	31	-5	31	22	53*	1
O=C(Cn1c(=O)oc2cc(S(=O)(=O)N3CCCC3)ccc21)N1CCCC1	0	-13	6	18	-7	0
Cc1cccc(-n2c(C)cc(C=C(C#N)C#N)c2C)c1	3	-5	12	9	62*	1
COc1cc(C)c(Cl)cc1S(=O)(=O)NCCN1CCOCC1	2	-5	7	4	-3	1
CCOc1cc([N+](=O)[O-])c2nc(N)sc2c1	·	·	10	·	·	·
CC(C)c1cc(C(=O)OCC(=O)NC(=O)NCc2ccco2)c(O)c(C(C)C)c1	-2	0	9	9	37	-1
COc1cccc(C(=O)NCC(c2cccnc2)N2CCN(c3ccccc3OC)CC2)c1 (centres undefined)	2	-12	18	13	88*	1
CCOc1ccc(C(F)(F)F)cc1NC(=O)COc1ccc(C(F)(F)F)cc1[N+](=O)[O-]	15	7	11	33	-4	0
CC(CCc1ccccc1)NCC(O)COc1ccccc1 (centres undefined)	1	0	8	12	83*	1
Cc1[nH]n(-c2ccc([N+](=O)[O-])cc2)c(=O)c1N=Nc1nc2ccccc2s1	·	2	·	·	-6	·
